Molecules are shown by their SMILES. Active and inactive are the calls of the source.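 How the source made its calls: active means calcium signal ratio cut to more than 3 SD under the fully stimulated control mean yet still positive, in both repeats and the primary screen; inactive means the rest.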

This assay deals with Short transient receptor potential channel 4 (Mus musculus) (UniProt Q9QUQ5). The assay is described as follows: inhibitors of mouse TRPC4 channel, confirmation, cell-based, second round, Fluo4, HEK293 TRPC4beta/mu-opioid, 1 µM (AID 2637). The note with it: Fluo4 calcium flux, DAMGO, at 1 µM. An outline of the steps: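 System: HEK293 stable line co-expressing TRPC4beta and mu-opioid receptor; Repeats: duplicates; Benchmarks: ECmax and compound-free wells; Timing: Fluo4 loading 45 min, compound exposure 110 s; Dosing: one dose, 1 µM final; Also added: DAMGO, submaximal then ECmax; Signal: Fluo4 calcium fluorescence, kinetic real-time read after baseline.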
Chain of Short transient receptor potential channel 4 (Mus musculus) (Q9QUQ5 whole entry, looked up): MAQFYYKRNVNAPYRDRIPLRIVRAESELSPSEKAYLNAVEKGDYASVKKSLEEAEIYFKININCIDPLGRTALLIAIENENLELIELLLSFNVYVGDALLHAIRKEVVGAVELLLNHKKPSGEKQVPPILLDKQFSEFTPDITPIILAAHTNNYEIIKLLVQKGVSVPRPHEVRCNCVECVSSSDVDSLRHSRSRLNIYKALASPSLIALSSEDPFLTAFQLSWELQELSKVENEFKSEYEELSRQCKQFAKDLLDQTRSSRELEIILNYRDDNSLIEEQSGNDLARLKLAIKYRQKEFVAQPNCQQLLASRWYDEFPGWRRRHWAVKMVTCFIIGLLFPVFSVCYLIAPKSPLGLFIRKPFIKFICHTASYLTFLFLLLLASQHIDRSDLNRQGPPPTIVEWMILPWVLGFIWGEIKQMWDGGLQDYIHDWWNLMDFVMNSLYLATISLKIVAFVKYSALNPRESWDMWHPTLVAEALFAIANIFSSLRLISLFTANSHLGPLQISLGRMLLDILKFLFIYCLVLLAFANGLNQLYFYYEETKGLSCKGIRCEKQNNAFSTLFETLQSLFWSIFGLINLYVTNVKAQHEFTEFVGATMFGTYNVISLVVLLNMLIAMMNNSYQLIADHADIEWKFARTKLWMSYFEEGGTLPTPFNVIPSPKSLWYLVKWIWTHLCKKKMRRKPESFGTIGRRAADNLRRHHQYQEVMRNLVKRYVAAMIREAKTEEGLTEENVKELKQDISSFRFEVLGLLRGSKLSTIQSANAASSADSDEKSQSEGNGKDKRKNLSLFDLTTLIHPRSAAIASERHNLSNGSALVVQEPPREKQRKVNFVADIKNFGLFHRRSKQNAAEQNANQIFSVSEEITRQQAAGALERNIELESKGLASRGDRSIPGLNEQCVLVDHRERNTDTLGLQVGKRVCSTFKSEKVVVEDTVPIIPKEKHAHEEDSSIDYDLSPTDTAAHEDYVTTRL
For orientation: Calcium flux is commonly read through the fluorescence of an indicator in the cells.
For the molecule `Clc1ccc(OCC#CCN2CCCC2)cc1`, the result was inactive.

With `CN(CCOc1ccc(C=C2C(=O)NC(=O)NC2=O)cc1)c1ccccn1`, the outcome was inactive.

For `CCN1CC2C3CCC(C)(O3)C2C1` (stereo unspecified), the result was inactive.

On to `CC(C)CNc1c2c(nc3ccccc13)CCC2`, for which the outcome was inactive.

`COC(=O)C1=C(c2cc3ccccc3s2)C[C@@H]2CC[C@H]1N2C(=O)NCCO`: the outcome was inactive.

For `Cc1ccc(-c2cc(-c3ccccc3)cc(-c3ccccc3)[n+]2-c2ccccc2)cc1`, the result was inactive.

As for `Nc1ccccc1-[n+]1c(-c2ccccc2)cc(-c2ccccc2)cc1-c1ccccc1`, the result was inactive.

As for `Clc1ccc2c(c1)C(c1ccccc1Cl)=NCc1nnc(N3CCN(CCOc4ccccc4)CC3)n1-2`, the result was inactive.

For `Cc1ccccc1CN1CCNCC1`, the result was inactive.

`CN1CCN(Cc2cc(=O)n3ccsc3n2)CC1`: the outcome was inactive.

As to `CCC1=Nc2cc(C(=O)N3CCC4(CC3)OCCO4)ccc2Sc2ccc(Br)cc21`, the outcome was inactive.

On to `CCCCN1C(=O)NC(=O)C2(Cc3c(nc4c(C)cccn4c3=O)N3CCc4ccccc4C32)C1=O` (stereo unspecified), for which the outcome was inactive.

Regarding `C=CCOC(=O)C1=C(C)OC(N)=C(C#N)[C@@]12C(=O)N(CC(N)=O)c1ccccc12`, the result was inactive.

On to `FC(F)(F)c1ccc(CN2CCNCC2)cc1`, for which the outcome was inactive.

On to `Clc1ccc(N2CCNCC2)nn1`, for which the outcome was inactive.

With `O=[N+]([O-])c1ccc(N2CCNCC2)cc1N1CCCCCC1`, the outcome was inactive.

As to `C#CCN1C(=O)C2(C(C#N)=C(N)OC(C)=C2C(=O)OCc2ccccc2)c2ccccc21` (stereo unspecified), the result was inactive.

Regarding `Cc1ccc(-c2nc(N(C)C3CCN(C)CC3)c3ccccc3n2)cc1`, the result was inactive.

`c1ccc2nc(OCCN3CC3)ccc2c1`: the result was inactive.

For `Cc1cc(OC(C)C(=O)NCc2ccncc2)c2c3c(c(=O)oc2c1)CCCC3` (stereo unspecified), the result was inactive.

For the molecule `CCNCCNc1ccc([N+](=O)[O-])c2cccnc12`, the result was inactive.

Regarding `CN(C)CCn1cnc2ccccc21`, the outcome was inactive.

For the molecule `COC(=O)C(O)(c1ccc(NC(=S)NC(=O)c2ccc(Cl)cc2Cl)c(C)c1)C(F)(F)F` (stereo unspecified), the result was inactive.

Regarding `COc1ccc(C(=O)C2CN(C)CC2c2ccc(Cl)cc2)cc1` (stereo unspecified), the result was inactive.

As for `CC(Cc1ccccc1)NCC(=O)Nc1cc(N(C)C)nc2ccccc12` (stereo unspecified), the result was inactive.

In the case of `Nc1c([N+](=O)[O-])cc(F)c(N2CCNCC2)c1Br`, the outcome was inactive.

As to `Oc1c(Br)cc(Br)cc1CN1CCN(Cc2ccccc2)CC1`, the result was inactive.

As to `CCNc1cc(N2CCNCC2)ccc1[N+](=O)[O-]`, the outcome was inactive.

As to `CCn1ccnc1CN1CCCC(C(=O)c2cccc(C(F)(F)F)c2)C1` (stereo unspecified), the outcome was inactive.

Consider `CCc1ccc(OCCCN=C(C)c2c(O)n(C)c(=O)n(C)c2=O)cc1`, for which the result was inactive.

As for `Cc1cccc(N=Cc2c(O)n(-c3ccccc3C)c(=O)[nH]c2=O)c1`, the outcome was inactive.

The values above are taken from PubChem BioAssay.
